In brackets after ≈: the same amount, converted by molar mass.
Legend:
Type in all cases: functional
Staphylococcus aureus = test: Antibacterial activity against methicillin-sensitive Staphylococcus aureus NCTC 6571
Outline: (§1)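 Broth microdilution in Mueller-Hinton broth. Samples were dissolved in sterile water to 200 µg mL-1 as the working solution and doubling dilutions were made across rows. Plates were incubated at 37 °C and inspected visually, with resazurin added as growth indicator. MIC reported in µg mL-1.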

Enterococcus faecalis = test: Antibacterial activity against Streptococcus faecalis NCTC 775; outline: as §1
[1] = system: Mycolicibacterium fortuitum; test: Antibacterial activity against Mycobacterium fortuitum NCTC 10394; outline: as §1
Aspergillus niger = test: Antifungal activity against Aspergillus niger IMI 149007
Outline: (§2)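 Antifungal microdilution in Sabouraud broth. Test sample at 200 µg mL-1 working solution in sterile water was serially doubled down successive rows. Incubation was at 25 °C, followed by visual growth check and addition of resazurin indicator. Read-out is MIC in µg mL-1.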

Candida albicans = test: Antifungal activity against Candida albicans NCPF 3179; outline: as §2
[2] = Staphylococcus aureus, NCTC 6571, read-out: MIC
[3] = Enterococcus faecalis, NCTC 775, read-out: MIC
[4] = Candida albicans, read-out: MIC

| SMILES | MIC (Staphylococcus aureus; [2]) [µg/mL] | MIC (Enterococcus faecalis; [3]) [µg/mL] | MIC [1] [µg/mL] | MIC (Aspergillus niger) [µg/mL] | MIC (Candida albicans; [4]) [µg/mL] | MIC (Staphylococcus aureus) [µg/mL] | MIC (Enterococcus faecalis) [µg/mL] | MIC (Candida albicans) [µg/mL] |
| --- | --- | --- | --- | --- | --- | --- | --- | --- |
| Cn1cc(NC(=O)c2cc(NC(=O)c3ccc(/C=C/c4ccc5ccccc5n4)cc3)cn2C)cc1C(=O)NCCN1CCOCC1 | 50 (≈ 79.1 µM) | > 50 | > 50 | > 50 | > 50 |  |  |  |
| COc1cccc(C(=N)Nc2cc(C(=O)Nc3cc(C(=O)Nc4nc(C(=O)NCCCN(C)C)c(C(C)C)s4)n(C)c3)n(C)c2)c1 | 13 (≈ 20.1 µM) | 50 (≈ 77.2 µM) | > 50 | 50 (≈ 77.2 µM) | > 50 |  |  |  |
| CN(C)CCCn1cnc(NC(=O)c2cc(NC(=O)c3cc(NC=O)cn3C)cn2C)c1 | > 50 | > 50 | > 50 | > 50 | > 50 |  |  |  |
| COc1ccc(C(=O)Nc2cc(C(=O)Nc3cc(C(=O)Nc4cn(CCCN(C)C)cn4)n(C)c3)n(C)c2)cc1 | > 50 | > 50 | > 50 | > 50 | > 50 |  |  |  |
| Cn1cc(NC(=O)c2cc(NC(=O)c3ccc(/C=C/c4nc5ccccc5s4)cc3)cn2C)cc1C(=O)NCCN1CCOCC1 | 25 (≈ 39.2 µM) | 25 (≈ 39.2 µM) | > 50 | > 50 | > 50 |  |  |  |
| CN(C)CCCn1cnc(NC(=O)c2cc(NC(=O)c3cc(NC(=O)c4cc5ccccc5cn4)cn3C)cn2C)c1 | > 50 | > 50 | > 50 | > 50 | > 50 |  |  |  |
| CC(=N)Nc1cc(C(=O)Nc2cc(C(=O)Nc3cc(C(=O)NCCCN(C)C)n(C)c3)n(C)c2)n(C)c1 | 13 (≈ 25.5 µM) | 50 (≈ 98.1 µM) | > 50 | 50 (≈ 98.1 µM) | > 50 |  |  |  |
| Cn1cc(NC(=O)c2cc(NC(=O)c3ccc(/C=C/c4ccc5ccccc5c4)cc3)cn2C)cc1C(=O)NCCN1CCOCC1 | 25 (≈ 39.6 µM) | > 50 | > 50 | > 50 | > 50 |  |  |  |
| CC(C)c1sc(NC(=O)c2cc(NC(=O)c3cc(NC(=O)c4cc5ccccc5cn4)cn3C)cn2C)nc1C(=O)NCCN1CCOCC1 | > 50 | > 50 | > 50 | > 50 | > 50 |  |  |  |
| Cn1cc(NC(=O)c2cc(NC(=O)c3ccc(/C=C/c4nc5ccccc5o4)cc3)cn2C)cc1C(=O)NCCN1CCOCC1 (stereo in doubt; 72) |  |  |  |  |  | 3 (≈ 4.83 µM) | 3 (≈ 4.83 µM) | 50 (≈ 80.4 µM) |
| COc1cccc(C(=O)Nc2nc(C(=O)Nc3cc(C(=O)Nc4cc(C(=O)NCCC(=N)N)n(C)c4)n(C)c3)c(C(C)C)s2)c1 | 13 (≈ 20.5 µM) | 13 (≈ 20.5 µM) | > 50 | > 50 | > 50 |  |  |  |
| CC(C)CCc1sc(NC(=O)c2cc(NC(=O)c3ccc(/C=C/c4ccc5ccccc5n4)cc3)cn2C)nc1C(=O)NCCN1CCOCC1 | > 50 | > 50 | > 50 | > 50 | > 50 |  |  |  |
| COc1cccc(C(=N)Nc2cc(C(=O)Nc3cc(C(=O)Nc4cc(C(=O)NCCCN(C)C)n(C)c4)n(C)c3)n(C)c2)c1 | 25 (≈ 41.5 µM) | > 50 | > 50 | 25 (≈ 41.5 µM) | > 50 |  |  |  |
| COc1cccc(C(=N)Nc2cc(C(=O)Nc3cc(C(=O)Nc4cc(C(=O)NCCN5CCOCC5)n(C)c4)n(C)c3)n(C)c2)c1 | > 50 | > 50 | > 50 | > 50 | > 50 |  |  |  |
| CN(C)CCCNC(=O)c1cc(NC(=O)c2cc(NC(=O)c3cc(/C=C/c4ccc5ccccc5n4)cn3C)cn2C)cn1C | > 50 | > 50 | > 50 | 50 (≈ 82.4 µM) | 25 (≈ 41.2 µM) |  |  |  |
| COc1cccc(C(=N)Nc2cc(C(=O)Nc3cc(C(=O)Nc4nc(C(=O)NCCCN(C)C)c(CCC(C)C)s4)n(C)c3)n(C)c2)c1 | 3 (≈ 4.44 µM) | 13 (≈ 19.2 µM) | > 50 | > 50 | > 50 |  |  |  |
| COc1cccc(/C=C/c2cccc(C(=O)Nc3cc(C(=O)Nc4cc(C(=O)NCCCN(C)C)n(C)c4)n(C)c3)c2)c1 | 25 (≈ 42.9 µM) | 25 (≈ 42.9 µM) | > 50 | > 50 | > 50 |  |  |  |
| CC(=N)Nc1cc(C(=O)Nc2cc(C(=O)Nc3cc(C(=O)NCCCN(C)C)n(C)c3)n(C(C)C)c2)n(C)c1 | 13 (≈ 24.2 µM) | 50 (≈ 93 µM) | > 50 | 50 (≈ 93 µM) | > 50 |  |  |  |
| CC(=N)Nc1cc(C(=O)Nc2cc(C(=O)Nc3cc(C(=O)NCCN4CCOCC4)n(C)c3)n(C)c2)n(C)c1 | 50 (≈ 93 µM) | > 50 | > 50 | 50 (≈ 93 µM) | > 50 |  |  |  |
